Tests used:
[1] = tested on: Calu-1; test: Growth inhibition of human Calu1 cells at 10 uM after 24 hrs by propidium iodide assay; format: functional; settings: Calu-1, 24 h, read-out: GI
[2] = tested on: NCI-H460; test: Growth inhibition of human H460 cells at 10 uM after 24 hrs by propidium iodide assay; format: functional; settings: NCI-H460, 24 h, read-out: GI
[3] = tested on: THP-1; test: Antiinflammatory activity in human THP1 cells assessed as inhibition of LPS-induced TNFalpha release at 10 uM preincubated for 30 mins before LPS challenge by ELISA; format: functional
[4] = tested on: Radical scavenging activity; test: Antioxidant activity assessed as radical DPPH scavenging activity at 1 mM/mL; format: functional
Method in brief: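 DPPH radical scavenging by the Blois method. Compound stock solutions (1 mM) were mixed with 0.3 mM DPPH in methanol in a 3 mL total reaction and left to react at room temperature.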

[5] = Toxicity against […] assessed as cell growth; format: cell-based; parameters: concentration or dose not given beside the values
[6] = tested on: THP-1; test: Antiinflammatory activity in human THP1 cells assessed as inhibition of LPS-induced IL6 release at 10 uM preincubated for 30 mins before LPS challenge by ELISA; format: functional
[7] = tested on: ACHN; test: Growth inhibition of human ACHN cells at 10 uM after 48 hrs by propidium iodide assay; settings: read-out: GI
[8] = tested on: PANC-1; test: Growth inhibition of human PANC1 cells at 10 uM after 48 hrs by propidium iodide assay; settings: PANC-1, 48 h, read-out: GI
[9] = tested on: HCT-116; test: Growth inhibition of human HCT116 cells at 10 uM after 48 hrs by propidium iodide assay; settings: HCT-116, 48 h, read-out: GI
[10] = tested on: Calu-1; test: Growth inhibition of human Calu1 cells at 700 nM after 24 hrs by propidium iodide assay; format: functional; settings: Calu-1, 24 h, read-out: GI
[11] = tested on: ACHN; test: Growth inhibition of human ACHN cells at 700 nM after 48 hrs by propidium iodide assay; settings: read-out: GI
[12] = tested on: NCI-H460; test: Growth inhibition of human H460 cells at 700 nM after 48 hrs by propidium iodide assay; settings: NCI-H460, 48 h, read-out: GI
[13] = tested on: PANC-1; test: Growth inhibition of human PANC1 cells at 700 nM after 48 hrs by propidium iodide assay; settings: PANC-1, 48 h, read-out: GI
[14] = tested on: HCT-116; test: Growth inhibition of human HCT116 cells at 700 nM after 48 hrs by propidium iodide assay; settings: HCT-116, 48 h, read-out: GI
[15] = tested on: THP-1; test: Antiinflammatory activity in human THP1 cells assessed as inhibition of LPS-induced TNFalpha release at 1 uM preincubated for 30 mins before LPS challenge by ELISA; format: functional
Method in brief: (§1)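 PMA-differentiated THP-1 cells grown in RPMI 1640 with 10% FBS, penicillin and streptomycin. Compounds in 0.5% DMSO were added and preincubated 30 min at 37 °C, then cells were stimulated with E. coli 0127:B8 LPS. Released cytokine was quantified with a BD Biosciences kit per the manufacturer. Percent inhibition of release was calculated versus control. Cytotoxicity was checked in parallel by CCK-8.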

[16] = tested on: THP-1; test: Antiinflammatory activity in human THP1 cells assessed as inhibition of LPS-induced IL6 release at 1 uM preincubated for 30 mins before LPS challenge by ELISA; format: functional; method in brief: as §1
[17] = tested on: PANC-1; test: Growth inhibition of human PANC1 cells at 500 nM after 24 hrs by propidium iodide assay; format: functional; settings: PANC-1, 24 h, read-out: GI
[18] = tested on: Calu-1; test: Growth inhibition of human Calu1 cells at 500 nM after 24 hrs by propidium iodide assay; format: functional; settings: Calu-1, 24 h, read-out: GI
[19] = tested on: ACHN; test: Growth inhibition of human ACHN cells at 500 nM after 48 hrs by propidium iodide assay; settings: read-out: GI
[20] = tested on: NCI-H460; test: Growth inhibition of human H460 cells at 500 nM after 48 hrs by propidium iodide assay; settings: NCI-H460, 48 h, read-out: GI
[21] = tested on: HCT-116; test: Growth inhibition of human HCT116 cells at 500 nM after 48 hrs by propidium iodide assay; settings: HCT-116, 48 h, read-out: GI

Row | SMILES | inhibition of growth at 10 µM [1] | inhibition of growth at 10 µM [2] | inhibition at 10 µM [3] | Activity [4] | Activity [5] | inhibition at 10 µM [6] | inhibition of growth at 10 µM [7] | inhibition of growth at 10 µM [8] | inhibition of growth at 10 µM [9] | also measured
1 | COc1ccc(/C=C/C(=O)c2ccccc2)c(OC)c1 | 91% | 92% | 98% | 38% | 79% | 100% | 93% | 94% | 95% | 
2 | CN1CC[C@H](c2c(O)cc(O)c3c(=O)cc(-c4ccccc4Cl)oc23)[C@H](O)C1 [ALVOCIDIB] |  |  |  |  |  |  |  |  |  | inhibition of growth at 0.7 µM [10]: 68%; inhibition of growth at 0.7 µM [11]: 68%; inhibition of growth at 0.7 µM [12]: 84%; inhibition of growth at 0.7 µM [13]: 75%; inhibition of growth at 0.7 µM [14]: 71%
3 | COc1ccc(/C=C/C(=O)c2ccc(OC)cc2OC)c(OC)c1 | 32% | 38% | 2% | 31.3% | 35% | 81% | 48% | 43% | 31% | 
4 | COc1ccc(O)c(C(C)(C)C)c1.COc1ccc(O)cc1C(C)(C)C |  |  |  | 74% |  |  |  |  |  | 
5 | COc1ccc(/C=C/C(=O)c2ccc(Cl)cc2)c(OC)c1 | 28% | 29% | 0% | 26.4% | 0% | 12% | 28% | 29% | 22% | 
6 | COc1cc(/C=C/C(=O)c2ccc(Cl)cc2)cc(OC)c1OC | 67% | 54% | 98% | 36.5% | 79% | 100% | 57% | 66% | 92% | 
7 | C[C@@H]1C[C@H]2[C@@H]3CCC4=CC(=O)C=C[C@]4(C)[C@@]3(F)[C@@H](O)C[C@]2(C)[C@@]1(O)C(=O)CO [DEXAMETHASONE] |  |  |  |  | 0% |  |  |  |  | inhibition at 1 µM [15]: 73%; inhibition at 1 µM [16]: 84%
8 | Nc1ccn([C@@H]2O[C@H](CO)[C@@H](O)C2(F)F)c(=O)n1 [GEMCITABINE] |  |  |  |  |  |  |  |  |  | inhibition of growth at 0.5 µM [17]: 71%; inhibition of growth at 0.5 µM [18]: 70%; inhibition of growth at 0.5 µM [19]: 70%; inhibition of growth at 0.5 µM [20]: 68%; inhibition of growth at 0.5 µM [21]: 76%
9 | COc1cc(/C=C/C(=O)c2ccccc2)cc(OC)c1OC | 7% | 15% | 100% | 47.2% | 73% | 100% | 33% | 7% | 0% | 
10 | COc1ccc(/C=C/C(=O)c2ccc(Cl)cc2Cl)c(OC)c1 | 30% | 29% | 0% | 11.3% | 2% | 6% | 35% | 35% | 26% | 
11 | COc1ccc(C(=O)/C=C/c2ccc(OC)cc2OC)cc1 | 31% | 38% | 0% | 32.3% | 29% | 39% | 45% | 36% | 37% | 
